According to ChEMBL document CHEMBL1629653, “CMY-31 and CMY-36 cephalosporinases encoded by ColE1-like plasmids” (Antimicrob Agents Chemother, 2009):

Legend:
[1] = Activity of CMY-2 by spectrophotometry
In short: (§1)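 CMY β-lactamases purified from sonicated, ultracentrifuge-clarified extracts of E. coli DH5α clones (pB-cmy36, pB-cmy2) by Q- then S-Sepharose ion exchange (>90% pure by SDS-PAGE); steady-state hydrolysis kinetics measured spectrophotometrically, CMY-2 run in parallel.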

[2] = Ratio of Kcat to Km of CMY-2 by spectrophotometry; in short: as §1

Row | SMILES | Km [1] | kcat [1] | kcat/Km [2]
1 | O=C(Cc1cccs1)N[C@@H]1C(=O)N2C(C(=O)[O-])=C(C[n+]3ccccc3)CS[C@H]12 | 120 µM | 300 s⁻¹ | 2.5e+06 M⁻¹ s⁻¹
2 | O=C(Cc1cccs1)N[C@@H]1C(=O)N2C(C(=O)O)=C(/C=C/c3ccc([N+](=O)[O-])cc3[N+](=O)[O-])CS[C@H]12 | 10 µM | 980 s⁻¹ | 9.8e+07 M⁻¹ s⁻¹
3 | CC1(C)S[C@@H]2[C@H](NC(=O)Cc3ccccc3)C(=O)N2[C@H]1C(=O)O | 0.4 µM | 10 s⁻¹ | 2.5e+07 M⁻¹ s⁻¹
4 | CO/N=C(\C(=O)N[C@@H]1C(=O)N2C(C(=O)O)=C(COC(C)=O)CS[C@H]12)c1csc(N)n1 |  | < 0.01 s⁻¹ | 
